Results collected from several papers.
Lines come from different studies, so protocols differ.

O=C1CC[C@H](N2Cc3c(ccc4c3OCC43CCN(C[C@@H]4CCC5(CCN(c6ccc([C@@H]7c8ccc(O)cc8CC[C@@H]7c7ccccc7)cc6)CC5)OC4)CC3)C2=O)C(=O)N1 — half-life (mouse; plasma; oral; 3 mg/kg): ~13 h
CC(C)(C)OC(=O)NNc1nc2nonc2nc1Nc1ccccc1F — half-life (male C57BL/6 mouse; plasma; oral; 10 mg/kg): 0.25 to 0.45 h
CC1=NN(/C(=N/c2nnc(C)s2)Nc2ccc(C)c(C)c2)C(c2cc(F)c(F)c(F)c2)S1 (stereo not shown) — half-life (male CD-1 mouse; plasma; intravenous; 1 mg/kg): 1.56 h
FC(F)(F)c1nc2c(-c3cc(Cl)cc(Cl)c3)ccnc2[nH]1 — half-life (male C57BL/6 mouse; plasma; oral; 10 mg/kg): > 15 h
COc1cc2c(NC3CCN(CCCC(=O)NCCCCCCCCCCCC(=O)N[C@H](C(=O)N4C[C@H](O)C[C@H]4C(=O)NCc4ccc(-c5scnc5C)cc4)C(C)(C)C)CC3)nc(N3CCC(F)(F)CC3)nc2cc1OCCCN1CCCC1 — half-life (male C57BL/6 mouse; plasma; intraperitoneal; 50 mg/kg; single dose): 1.5 h
CCN1CCN(Cc2ccc(NC(=O)c3ccc(C)c(NC(=O)c4cncc(-c5cccs5)c4)c3)cc2C(F)(F)F)CC1 — half-life (mouse; plasma; intraperitoneal; 30 mg/kg; single dose): 2.71 h
CC(=O)O[C@@]12CO[C@@H]1C[C@H](O)[C@@]1(C)C(=O)[C@H](O)C3=C(C)[C@@H](OC(=O)[C@H](O)[C@@H](NC(=O)OC(C)(C)C)c4ccccc4)C[C@@](O)([C@@H](OC(=O)c4ccccc4)[C@H]21)C3(C)C — half-life (male Kunming mouse; liver; oral; 20 mg/kg): 2.7 h
CC(C(=O)Nc1c(F)cccc1F)N1CCN(c2ccccc2)CC1 (stereo not shown) — half-life (female C57BL/6 mouse; plasma; intraperitoneal; 10 mg/kg): ~0.55 h
Nc1ncn([C@H]2C[C@H](O)[C@@H](CO)O2)c(=O)n1 — half-life (female C57BL/6 mouse; plasma; intravenous; 0.4 mg/kg): 0.77 h
CCOc1ccc(N(C)S(=O)(=O)c2cc(Cl)sc2C(=O)Nc2cc(Cl)cc(C(=O)O)c2)cc1OC — half-life (male C57BL/6 mouse; plasma; intraperitoneal; 10 mg/kg): 0.469 h
COc1cc(C(=O)OCCCN2CCCN(CCCOC(=O)c3cc(OC)c(OC)c(OC)c3)CC2)cc(OC)c1OC — half-life (male CD-1 mouse; brain; subcutaneous): 0.84 h
CC(C)C[C@H](NC(=O)[C@@H]1COCCCCCC(=O)N2C[C@H](F)C[C@H]2C(=O)N1)C(=O)[C@@]1(C)CO1 — half-life (male BALB/c mouse; plasma; oral; 150 mg/kg): 0.79 h
CN1CCN(C(=O)[C@H](CCCN[C@@H]2C[C@H]2c2ccc(F)cc2)NC(=O)c2ccc(-n3ccnn3)cc2)CC1 — half-life (CD-1 mouse; plasma; oral; 10 mg/kg): 4.98 h
